From PubChem BioAssay
The source made the active and inactive calls. Rule as the data show it, unless noted: active = inhibition above about 30%; inactive = the rest.

Assays:
[1] = SK-BR-3 cell growth inhibitors, pilot screen, 24 h, human (AID 572;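 active = viability at or below 10% of carrier control in both of two separate runs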;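 also: compound exposure lasted between 18 and 24 h rather than exactly 24 h; 100% = carrier-treated control wells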); conditions: SK-BR-3 viability, CellTiter-Glo luminescence, at 10 µM, stronger effect = lower value
[2] = HUVEC growth inhibition – cell-based, human, primary screen (AID 575;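 active = viability at or below 30% in both replicate assays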;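 also: 100% = median of untreated cell wells with 0.1% DMSO on each plate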); conditions: HUVEC proliferation, CellTiter-Glo luminescence, 72 h; at 10 µM; stronger effect = lower value
How it was run: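 Assay system: Primary human umbilical vein endothelial cells | Quantity: 1250 cells per well | Medium: Supplemented EBM, 2% fetal bovine serum | Detection: CellTiter-Glo luminescence measuring cellular ATP | Read-out: % viability vs DMSO wells | Plate: Collagen-coated 384-well format | Times: 72 h exposure, 37 °C, 5% CO2, 30 min RT equilibration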

[3] = growth inhibitors of H69AR lung tumor, primary screen, human, duplicate replicates (AID 580;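 active = viability at or under a set limit in both replicates, limit being median viability minus 3 SD, cut at about 48% in these data, passing the limit was not always enough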;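 also: 100% = mean luminescence of untreated wells and 0% = no signal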); conditions: H69AR lung tumor cells viability, ATP luminescence, 72 h; at 10 µM; stronger effect = lower value
[4] = reversal of MRP1-mediated doxorubicin resistance, pilot screen, H69AR cells, doxorubicin co-treatment (AID 601;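 active = viability loss from added drug above about 55%, and viability with drug at most 40%, in both replicates, limit read from the data, passing the limit was not always enough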); conditions: CellTiter-Glo, 72 h, at 10 µM; for differential viability (reversal): stronger effect = higher value
[5] = 384-well plate pilot, post-Golgi transport modulator project, inhibition of yeast transport mutant growth (AID 636; in the data active = inhibition above about 31%); conditions: absorbance 615 nm, about 18 h, stronger effect = higher value
[6] = growth suppression of yeast trafficking mutant, preliminary HTS, modulators of trafficking downstream of Golgi apparatus project, 1536-format plate, OD 615 nm (AID 637); conditions: yeast transport mutant growth, absorbance 615 nm, 18 h; stronger effect = higher value
[7] = H69AR cells + 2 uM doxorubicin, measured here: viability with 2 uM doxorubicin, stronger effect = lower value
[8] = H69AR cells, compound alone cytotoxicity

SMILES | viability [1] | viability [2] | viability [3] | differential viability (reversal) ([4]; H69AR cells + 2 uM doxorubicin) | viability [4, 7] [%] | viability [4, 8] [%] | inhibition [5] | inhibition [6]
O=C(Nc1cc(C(F)(F)F)ccc1N1CCCC1)c1ccc2c(c1)OCO2 | 72% (inactive) | 92.9% (inactive) | 98% (inactive) | 0.92% (inactive) | 97.1 | 98 | -6.99% (inactive) | -5.09% (inactive)
CCCn1cnc2c(cnn2-c2ccc(F)cc2)c1=O | 100% (inactive) | 90.9% (inactive) | 98.8% (inactive) | 1.56% (inactive) | 97.3 | 98.8 | -0.78% (inactive) | 0.16% (inactive)
CCCCCC#CCC#CCC#CCC#CCCCC(=O)O | 152% (inactive) | 66.2% (inactive) | 93.6% (inactive) | -0.29% (inactive) | 93.9 | 93.6 | 0.78% (inactive) | 8.33% (inactive)
CC(=O)OCC(=O)[C@@]1(O)CC[C@H]2[C@@H]3CCC4=CC(=O)CC[C@]4(C)[C@H]3[C@@H](O)C[C@@]21C | 101% (inactive) | 74.1% (inactive) | 100% (inactive) | 2.38% (inactive) | 97.7 | 100 | -4.29% (inactive) | -1.17% (inactive)
COCCCn1c(=N)c(C(=O)NCC2CCCO2)cc2c(=O)n3cccc(C)c3nc21 (centres undefined) | 62% (inactive) | 93% (inactive) | 98.7% (inactive) | 5.39% (inactive) | 93.3 | 98.7 | -6.8% (inactive) | 2.18% (inactive)
CCOC(=O)c1cnc(SC2CC(=O)N(c3ccc(OC)c(OC)c3)C2=O)nc1N (centres undefined) | 121% (inactive) | 101% (inactive) | 111% (inactive) | 14% (inactive) | 96.8 | 111 | -0.55% (inactive) | 1.13% (inactive)
CC1(C)Cc2c(c(=S)nc(-c3ccccc3)n2CCO)CO1 | 111% (inactive) | 106% (inactive) | 87.6% (inactive) | -4.25% (inactive) | 91.9 | 87.6 | -1.43% (inactive) | -6.72% (inactive)
N#Cc1cc2ccccc2nc1SCC(=O)Nc1ccccc1N1CCOCC1 | 93% (inactive) | 64.4% (inactive) | 82.2% (inactive) | -10.8% (inactive) | 93 | 82.2 | -3.25% (inactive) | 0.33% (inactive)
CCOC(=O)c1c(C)oc2ccc(NS(=O)(=O)c3ccc4c5c(cccc35)C(=O)N4)cc12 | 103% (inactive) | 76.9% (inactive) | 83.9% (inactive) | 0.75% (inactive) | 83.1 | 83.9 | -7.53% (inactive) | 5.27% (inactive)
COc1ccc(C2/C(=C(/O)c3ccc(OC(C)C)cc3)C(=O)C(=O)N2CCCN2CCOCC2)cc1 (centres undefined) | 112% (inactive) | 97.7% (inactive) | 92.4% (inactive) | -12.4% (inactive) | 105 | 92.4 | -5.21% (inactive) | -1.09% (inactive)
COc1cc(CC(=O)Oc2ccc3c(c2)OCO3)cc(OC)c1OC | 98% (inactive) | 104% (inactive) | 84.8% (inactive) | 0.695% (inactive) | 84.2 | 84.8 | -2.93% (inactive) | 2.91% (inactive)
Cc1c(NC(=O)C(C)OC(=O)c2cc3c4ccccc4n(C)c3s2)c(=O)n(-c2ccccc2)n1C (centres undefined) | 94% (inactive) | 80.8% (inactive) | 78.4% (inactive) | -10% (inactive) | 88.4 | 78.4 | -11.4% (inactive) | 1.13% (inactive)
O=C(O)CCC(=O)NC1CCCCC1NC(=O)CCC(=O)O (centres undefined) | 104% (inactive) | 111% (inactive) | 99% (inactive) | 7.37% (inactive) | 91.6 | 99 | -5.47% (inactive) | 0.73% (inactive)
CC1=C(C(=O)Nc2ccccc2C)C(c2ccc(C)o2)N2C(=O)CSC2=N1 (centres undefined) | 105% (inactive) | 106% (inactive) | 96.4% (inactive) | 8.25% (inactive) | 88.2 | 96.4 | -9.04% (inactive) | 2.26% (inactive)
Cc1ccc(S(=O)(=O)N2CCN(c3nc(C(C)C)c4c(c3C#N)CC(C)(C)OC4)CC2)cc1 | 65% (inactive) | 111% (inactive) | 79.6% (inactive) | 9.54% (inactive) | 70 | 79.6 | -1.22% (inactive) | -3.09% (inactive)
CCOC(=O)Cc1csc(NC(=O)CSc2nnc(C3CC3)n2C)n1 | 95% (inactive) | 107% (inactive) | 97.9% (inactive) | 6.36% (inactive) | 91.5 | 97.9 | -5.81% (inactive) | -3.82% (inactive)
Cc1cc(C(=O)Nc2nc3c(s2)CCCC3)cs1 | 93% (inactive) | 67.5% (inactive) | 91.9% (inactive) | 14% (inactive) | 77.8 | 91.9 | -0.14% (inactive) | -7.58% (inactive)
O=S1(=O)C=C(Oc2ccc(F)cc2)c2ccccc21 | 100% (inactive) | 101% (inactive) | 92.5% (inactive) | 4.02% (inactive) | 88.5 | 92.5 | -7.03% (inactive) | 1.27% (inactive)
